Results taken from ChEMBL document CHEMBL3872211, “4, 5-Dihydrooxazole-pyrazoline hybrids: Synthesis and their evaluation as potential antimalarial agents” (Eur J Med Chem, 2016).
Values after ≈ are worked out from the molar mass of the structure shown. Active and inactive are the calls of the source. No cut-off for these calls is given here.

Columns and labels:
Plasmodium falciparum [1] = assay: Antimalarial activity against chloroquine-sensitive Plasmodium falciparum 3D7 infected in human red blood cells assessed as inhibition of schizont stage parasite growth measured after 24 hrs by giemsa staining based assay; assay type: functional, cell-based; conditions: 3D7, 24 h
In short: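 Parasitized RBCs (2-3% parasitemia, 8% hematocrit) in RPMI 1640 with human AB+ serum were exposed to serial dilutions of test samples from 1 mg/ml stock. Incubation was 24 h at 37 °C under 90% N2/5% CO2/5% O2. Giemsa-stained smears were scored for schizonts (≥3 merozoites). IC50 was taken from dose-response curves by non-linear regression.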

Plasmodium falciparum [2] = assay: Antimalarial activity against chloroquine-resistant Plasmodium falciparum RKL9 infected in human red blood cells assessed as inhibition of schizont stage parasite growth measured after 24 hrs by giemsa staining based assay; assay type: functional, cell-based; conditions: RKL9, 24 h
In short: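 P. falciparum RKL9 parasitized RBCs at 2-3% parasitemia, 8% hematocrit in RPMI 1640 with human AB+ serum. Exposed to serial dilutions of test samples, 24 h at 37 °C under 90% N2/5% CO2/5% O2. Giemsa-stained smears; schizonts (≥3 merozoites) counted; IC50 by non-linear regression of dose-response curves.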

[3] = Selectivity index, ratio of IC50 for cytotoxicity against African green monkey vero cells to IC50 for antimalarial activity against chloroquine-sensitive Plasmodium falciparum 3D7 infected in human red blood cells; assay type: toxicity, cell-based; conditions: read-out: Ratio IC50
In short: (§1)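 SI = CC50/IC50. CC50 from Vero cells exposed 72 h to compound dilutions, MTT read-out (modified Mosmann method). Antimalarial IC50 from 24 h, 37 °C P. falciparum (3D7 or RKL9) RBC culture, Giemsa schizont counts, non-linear regression.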

[4] = Resistance index, ratio of IC50 for chloroquine-resistant Plasmodium falciparum RKL9 infected in human RBC to IC50 for chloroquine-sensitive Plasmodium falciparum 3D7 infected in human red blood cells; assay type: functional
In short: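 Ratio of IC50 vs RKL9 to IC50 vs 3D7. Both from 24 h, 37 °C culture in RBCs (2-3% parasitemia, 8% hematocrit, RPMI 1640 plus human AB+ serum, 90% N2/5% CO2/5% O2), Giemsa smear schizont counts, non-linear regression.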

[5] = Selectivity index, ratio of IC50 for cytotoxicity against African green monkey vero cells to IC50 for antimalarial activity against chloroquine-resistant Plasmodium falciparum RKL9 infected in human red blood cells; assay type: toxicity, cell-based; conditions: read-out: Ratio IC50; in short: as §1
Plasmodium berghei [6] = assay: Antimalarial activity against Plasmodium berghei NK65 infected in Swiss albino mouse assessed as reduction in parasitemia at 25 mg/kg, po administered 4 hrs post infection for 4 days measured on day 4 post infection by giemsa staining based microscopic method; assay type: functional; design: scale not given: the % may be the effect or the level left
In short: (§2)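 Peters 4-day suppressive test: female Swiss albino mice (20-25 g), groups of five, infected ip with about 10-15% P. berghei NK65-parasitized erythrocytes from a donor mouse. Oral dosing began 4 h later and was given on days 0-3. Vehicle-only group served as negative control. On day 4, tail-vein smears were methanol-fixed, Giemsa-stained and read at 1000×. % suppression was calculated against the negative control.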

Rattus norvegicus = assay: Acute toxicity in Wistar rat assessed as inflammatory cells infiltration in periportal area of liver at <300 mg/kg, po measured after 14 days; assay type: organism-based; conditions: in vivo, 336 h
Plasmodium berghei [7] = assay: Antimalarial activity against Plasmodium berghei NK65 infected in Swiss albino mouse assessed as mean survival days at 50 mg/kg, po administered 4 hrs post infection for 4 days measured up to 30 days (Rvb= 7.2 days); assay type: functional
Plasmodium berghei [8] = assay: Antimalarial activity against Plasmodium berghei NK65 infected in Swiss albino mouse assessed as mean survival days at 25 mg/kg, po administered 4 hrs post infection for 4 days measured up to 30 days (reference value: 7.2 days); assay type: functional
Plasmodium berghei [9] = assay: Antimalarial activity against Plasmodium berghei NK65 infected in Swiss albino mouse assessed as reduction in parasitemia at 50 mg/kg, po administered 4 hrs post infection for 4 days measured on day 4 post infection by giemsa staining based microscopic method; assay type: functional; design: scale not given: the % may be the effect or the level left; in short: as §2
mu-oxodimeric heme [10] = assay: Binding affinity to mu-oxodimeric heme (unknown origin) assessed as 1:1 stoichiometry for mu-oxodimeric heme-compound complex up to 100 uM at pH 5.8 by Job's plot analysis
In short: (§3)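 Hemin stock was 10 mM in 0.1 M NaOH, sonicated 30 min, then diluted in 20 mM phosphate buffer pH 5.8 to give µ-oxodimeric heme. Compound from 2 mM DMSO stock was titrated in (0-100 µM) and absorbance followed at 362 nm. Log K was obtained by titration, and stoichiometry by molar-fraction Job's plot.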

mu-oxodimeric heme [11] = assay: Binding affinity to mu-oxodimeric heme (unknown origin) assessed as association constant at pH 5.8 by UV-titration method; in short: as §3
Heme [12] = assay: Binding affinity to monomeric heme (unknown origin) assessed as association constant at pH 5.6 by UV-titration method
In short: (§4)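 Hemin stock was 1.2 mM in DMSO. It was diluted into aqueous DMSO (40%) buffered with HEPES pH 7.4 (0.02 M), or with MES for the pH 5.6 run. The titrant (2 mM stock in DMSO) was added stepwise at 0-100 µM final, and the Soret band was read at 402 nm. Association constant (log K) was derived by titration.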

Heme [13] = assay: Binding affinity to monomeric heme (unknown origin) assessed as association constant at pH 7.4 by UV-titration method; in short: as §4
Heme [14] = assay: Binding affinity to monomeric heme assessed as 1:1 stoichiometry for heme-compound complex up to 100 uM at pH 5.6 by Job's plot analysis
In short: (§5)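 Monomeric hemin was prepared in 40% DMSO with 0.02 M HEPES (pH 7.4) or 0.02 M MES (pH 5.6). Absorbance was monitored at 402 nm. Complex stoichiometry was determined by a molar-fraction Job's plot.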

Heme [15] = assay: Binding affinity to monomeric heme assessed as 1:1 stoichiometry for heme-compound complex up to 100 uM at pH 7.4 by Job's plot analysis; in short: as §5
Plasmodium berghei [16] = assay: Antimalarial activity against Plasmodium berghei NK65 infected in Swiss albino mouse assessed as mean survival days at 5 mg/kg, po administered 4 hrs post infection for 4 days measured up to 30 days (reference value: 7.2 days); assay type: functional
Plasmodium berghei [17] = assay: Antimalarial activity against Plasmodium berghei NK65 infected in Swiss albino mouse assessed as reduction in parasitemia at 5 mg/kg, po administered 4 hrs post infection for 4 days measured on day 4 post infection by giemsa staining based microscopic method; assay type: functional; design: scale not given: the % may be the effect or the level left; in short: as §2

Compound | IC50 (Plasmodium falciparum [1]) [µg/mL] | IC50 (Plasmodium falciparum [2]) [µg/mL] | selectivity ratio [3] | Ratio IC50 [4] | selectivity ratio [5] | also measured
Cc1ccc(/C=C/C(=O)c2ccc(OCC3=NCCO3)cc2)cc1 | 2.68 (≈ 8.34 µM) |  |  |  |  | 
c1ccc(N2N=C(c3ccc(OCC4=NCCO4)cc3)CC2c2c[nH]c3ccccc23)cc1 (configuration not stated) | 0.459 (≈ 1.05 µM) | 4.23 (≈ 9.7 µM) | 21.3 | 9.22 | 2.3 | 
COc1ccc(C2CC(c3ccc(OCC4=NCCO4)cc3)=NN2c2ccccc2)cc1 (configuration not stated) | 0.545 (≈ 1.27 µM) | 1.57 (≈ 3.67 µM) | 30.4 | 2.88 | 10.5 | 
O=C(/C=C/c1ccc2c(c1)OCCO2)c1ccc(OCC2=NCCO2)cc1 | 4.23 (≈ 11.6 µM) |  |  |  |  | 
NS(=O)(=O)c1ccc(N2N=C(c3ccc(OCC4=NCCO4)cc3)CC2c2ccc([N+](=O)[O-])cc2)cc1 (configuration not stated) | 0.627 (≈ 1.2 µM) |  |  |  |  | 
CC(=O)N1N=C(c2ccc(OCC3=NCCO3)cc2)CC1c1ccc(Cl)cc1 (configuration not stated) | 0.513 (≈ 1.29 µM) | 1.57 (≈ 3.95 µM) | 29.5 | 3.06 | 9.6 | 
COc1ccc(C2CC(c3ccc(OCC4=NCCO4)cc3)=NN2c2ccc(S(N)(=O)=O)cc2)cc1 (configuration not stated) | 0.322 (≈ 0.636 µM) | 0.737 (≈ 1.45 µM) | 12.5 | 2.29 | 5.5 | Activity (Plasmodium berghei [6]): 63.89%; Activity (Rattus norvegicus): Non-Toxic; MSD (Plasmodium berghei [7]): 15.6 days; MSD (Plasmodium berghei [8]): 11.4 days; Activity (Plasmodium berghei [9]): 79.33%; Activity (mu-oxodimeric heme [10]): Active; log K (mu-oxodimeric heme [11]): 4.34; log K (Heme [12]): 4.98; log K (Heme [13]): 5.87; Activity (Heme [14]): Active; Activity (Heme [15]): Active
O=C(/C=C/c1ccccc1)c1ccc(OCC2=NCCO2)cc1 | 1.77 (≈ 5.77 µM) |  |  |  |  | 
O=C(/C=C/c1c[nH]c2ccccc12)c1ccc(OCC2=NCCO2)cc1 | 0.936 (≈ 2.7 µM) |  |  |  |  | 
COc1cccc(/C=C/C(=O)c2ccc(OCC3=NCCO3)cc2)c1 | 1.82 (≈ 5.4 µM) |  |  |  |  | 
O=C(/C=C/c1ccc(O)cc1)c1ccc(OCC2=NCCO2)cc1 | 2.44 (≈ 7.54 µM) |  |  |  |  | 
COc1ccc(C2CC(c3ccc(OCC4=NCCO4)cc3)=NN2)cc1 (configuration not stated) | 1.03 (≈ 2.94 µM) |  |  |  |  | 
O=C(/C=C/c1ccc([N+](=O)[O-])cc1)c1ccc(OCC2=NCCO2)cc1 | 0.723 (≈ 2.05 µM) |  |  |  |  | 
c1ccc2c(C3CC(c4ccc(OCC5=NCCO5)cc4)=NN3)c[nH]c2c1 (configuration not stated) | 0.657 (≈ 1.82 µM) |  |  |  |  | 
NS(=O)(=O)c1ccc(N2N=C(c3ccc(OCC4=NCCO4)cc3)CC2c2ccc3c(c2)OCCO3)cc1 (configuration not stated) | 2.15 (≈ 4.03 µM) |  |  |  |  | 
O=C(/C=C/c1ccc(F)cc1)c1ccc(OCC2=NCCO2)cc1 | 0.813 (≈ 2.5 µM) |  |  |  |  | 

Compound | IC50 (Plasmodium falciparum [1]) [µg/mL] | IC50 (Plasmodium falciparum [2]) [µg/mL] | selectivity ratio [3] | Ratio IC50 [4] | selectivity ratio [5] | also measured
COc1cccc(C2CC(c3ccc(OCC4=NCCO4)cc3)=NN2c2ccc(S(N)(=O)=O)cc2)c1 (configuration not stated) | 0.413 (≈ 0.815 µM) | 0.936 (≈ 1.85 µM) | 18.4 | 2.27 | 8.1 | 
NS(=O)(=O)c1ccc(N2N=C(c3ccc(OCC4=NCCO4)cc3)CC2c2ccc(Cl)cc2)cc1 (configuration not stated) | 0.471 (≈ 0.922 µM) | 1.82 (≈ 3.57 µM) | 22.2 | 3.87 | 5.7 | 
COc1ccc(/C=C/C(=O)c2ccc(OCC3=NCCO3)cc2)cc1 | 1.57 (≈ 4.66 µM) |  |  |  |  | 
O=C(/C=C/c1ccc(Cl)cc1)c1ccc(OCC2=NCCO2)cc1 | 0.557 (≈ 1.63 µM) | 1.82 (≈ 5.33 µM) | 25.5 | 3.27 | 7.8 | 
NS(=O)(=O)c1ccc(N2N=C(c3ccc(OCC4=NCCO4)cc3)CC2c2cccc([N+](=O)[O-])c2)cc1 (configuration not stated) | 1.02 (≈ 1.96 µM) |  |  |  |  | 
CCN(CC)CCCC(C)Nc1ccnc2cc(Cl)ccc12 (configuration not stated) [CHLOROQUINE] |  |  |  |  |  | MSD (Plasmodium berghei [16]): 30 days; Activity (Plasmodium berghei [17]): 97.1%
Cc1ccc(C2CC(c3ccc(OCC4=NCCO4)cc3)=NN2c2ccccc2)cc1 (configuration not stated) | 1.01 (≈ 2.45 µM) |  |  |  |  | 
Fc1ccc(C2CC(c3ccc(OCC4=NCCO4)cc3)=NN2c2ccccc2)cc1 (configuration not stated) | 0.645 (≈ 1.55 µM) |  |  |  |  | 
CC(=O)c1ccc(OCC2=NCCO2)cc1 | 0.737 (≈ 3.36 µM) |  |  |  |  | 
O=C(/C=C/c1cccc(Cl)c1)c1ccc(OCC2=NCCO2)cc1 | 0.577 (≈ 1.69 µM) |  |  |  |  | 
NS(=O)(=O)c1ccc(N2N=C(c3ccc(OCC4=NCCO4)cc3)CC2c2ccc(F)cc2)cc1 (configuration not stated) | 0.419 (≈ 0.847 µM) | 1.77 (≈ 3.59 µM) | 19.8 | 4.23 | 4.6 | 
NS(=O)(=O)c1ccc(N2N=C(c3ccc(OCC4=NCCO4)cc3)CC2c2cccc(Cl)c2)cc1 (configuration not stated) | 0.552 (≈ 1.08 µM) | 2.15 (≈ 4.22 µM) | 34.2 | 3.9 | 8.7 | 
Clc1ccc(C2CC(c3ccc(OCC4=NCCO4)cc3)=NN2c2ccccc2)cc1 (configuration not stated) | 0.477 (≈ 1.1 µM) | 1.57 (≈ 3.64 µM) | 23.3 | 3.29 | 7.1 | 
O=C(/C=C/c1cccc(O)c1)c1ccc(OCC2=NCCO2)cc1 | 0.515 (≈ 1.59 µM) | 1.57 (≈ 4.86 µM) | 23.6 | 3.05 | 7.7 | 
O=C(/C=C/c1cccc([N+](=O)[O-])c1)c1ccc(OCC2=NCCO2)cc1 | 1.57 (≈ 4.46 µM) |  |  |  |  | 
